Measured values from ChEMBL document CHEMBL1150327, “E,E-2-Benzylidene-6-(nitrobenzylidene)cyclohexanones: syntheses, cytotoxicity and an examination of some of their electronic, steric, and hydrophobic properties” (Bioorg Med Chem, 2008).
The source made the active and inactive calls. The calls are words filed in the database; no cut-off is given here.

Columns and labels:
CCRF-CEM = assay: Cytotoxicity against human CEM cells after 72 hrs; type: functional, cell-based
Procedure, shortened: (§1)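 Compounds tested over a range of concentrations on cells in RPMI 1640 medium at 37 °C for 72 h. IC50 taken as the concentration inhibiting cell growth by 50%.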

L1210 = assay: Cytotoxicity against mouse L1210 cells after 48 hrs; type: functional, cell-based; conditions: L1210, 48 h
Procedure, shortened: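 Murine L1210 lymphoid leukemia cells exposed to graded compound concentrations in RPMI 1640 at 37 °C for 48 h. IC50 is the concentration giving 50% growth inhibition.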

[1] = Cytotoxicity against human Molt4/C8 cells after 72 hrs; type: functional, cell-based; conditions: MOLT-4, 72 h; procedure, shortened: as §1
[2] = Lipophilicity, log P of the compound; type: physicochemical; conditions: calculated
Procedure, shortened: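 Calculated logP, generated with the JME molecular editor rather than measured.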

Liver = assay: Stimulation of respiration in rat liver mitochondria; type: functional
Procedure, shortened: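 Liver mitochondria isolated from rats anesthetized with isoflurane and decapitated. Oxygen consumption measured by polarography. Compound tested at 10 μM, with a DMSO solvent control (4 μL). Differences judged against standard deviations.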

SMILES	IC50 (CCRF-CEM)	IC50 (L1210)	IC50 [1]	logP [2]	Activity (Liver)
Cc1ccc(/C=C2\CCC/C(=C\c3ccc([N+](=O)[O-])cc3)C2=O)cc1	8.53 µM	8.16 µM	8.44 µM	5.38	–
O=C1/C(=C/c2ccc(Cl)cc2)CCC/C1=C\c1cccc([N+](=O)[O-])c1	1.75 µM	9.16 µM	2.02 µM	5.58	–
Cc1ccc(/C=C2\CCC/C(=C\c3ccccc3[N+](=O)[O-])C2=O)cc1	6.09 µM	7.77 µM	7.52 µM	5.15	–
COc1cc(/C=C2\CCC/C(=C\c3ccc([N+](=O)[O-])cc3)C2=O)cc(OC)c1OC	4.61 µM	6.97 µM	6.42 µM	4.56	Active
O=C1CCCC/C1=C\c1cccc([N+](=O)[O-])c1	8.12 µM	50.1 µM	8.28 µM	–	–
COc1ccc(/C=C2\CCC/C(=C\c3ccccc3[N+](=O)[O-])C2=O)cc1	7.45 µM	42.4 µM	8.9 µM	4.76	–
O=C1CCCC/C1=C\c1ccc([N+](=O)[O-])cc1	19.3 µM	46.5 µM	13.9 µM	–	–
O=C1/C(=C/c2ccc(Cl)cc2)CCC/C1=C\c1ccccc1[N+](=O)[O-]	1.75 µM	9.38 µM	3.86 µM	5.38	–
O=C1/C(=C/c2ccccc2)CCC/C1=C\c1ccccc1[N+](=O)[O-]	0.925 µM	4.84 µM	1.48 µM	4.7	–
COc1cc(/C=C2\CCC/C(=C\c3cccc([N+](=O)[O-])c3)C2=O)cc(OC)c1OC	45.2 µM	42.2 µM	44 µM	4.53	–
O=C1/C(=C/c2ccc(F)cc2)CCC/C1=C\c1ccccc1[N+](=O)[O-]	1.51 µM	8.4 µM	1.87 µM	4.86	–
O=C1/C(=C/c2ccc(F)cc2)CCC/C1=C\c1cccc([N+](=O)[O-])c1	5.05 µM	16.3 µM	5.12 µM	5.06	–
O=C1/C(=C/c2ccccc2)CCC/C1=C\c1ccc([N+](=O)[O-])cc1	9.32 µM	9.8 µM	8.35 µM	4.93	–
COc1cc(/C=C2\CCC/C(=C\c3ccccc3[N+](=O)[O-])C2=O)cc(OC)c1OC	0.402 µM	1.52 µM	0.702 µM	4.33	Active
O=C1CCCC/C1=C\c1ccccc1[N+](=O)[O-]	36.4 µM	23.8 µM	33.3 µM	–	–
O=C1/C(=C/c2ccc(F)cc2)CCC/C1=C\c1ccc([N+](=O)[O-])cc1	18.6 µM	26.8 µM	17.1 µM	5.08	–
O=C1/C(=C/c2ccc(Cl)cc2)CCC/C1=C\c1ccc([N+](=O)[O-])cc1	8.18 µM	9.41 µM	9.12 µM	5.61	–
COc1ccc(/C=C2\CCC/C(=C\c3cccc([N+](=O)[O-])c3)C2=O)cc1	8.22 µM	29.5 µM	7.98 µM	4.96	–
CN(C)c1ccc(/C=C2\CCC/C(=C\c3ccccc3[N+](=O)[O-])C2=O)cc1	168 µM	164 µM	122 µM	4.8	–
O=C1/C(=C/c2ccccc2)CCC/C1=C\c1cccc([N+](=O)[O-])c1	2.29 µM	9.44 µM	1.7 µM	4.9	–
Cc1ccc(/C=C2\CCC/C(=C\c3cccc([N+](=O)[O-])c3)C2=O)cc1	10.1 µM	41.8 µM	9.53 µM	5.35	–
COc1ccc(/C=C2\CCC/C(=C\c3ccc([N+](=O)[O-])cc3)C2=O)cc1	250 µM	240 µM	300 µM	4.98	–
CN(C)c1ccc(/C=C2\CCC/C(=C\c3ccc([N+](=O)[O-])cc3)C2=O)cc1	> 500 µM	> 500 µM	> 500 µM	5.03	–
CN(C)c1ccc(/C=C2\CCC/C(=C\c3cccc([N+](=O)[O-])c3)C2=O)cc1	11.7 µM	156 µM	10.9 µM	5.01	–
